Laboratory results as given in ChEMBL document CHEMBL1141177, “The novel L- and D-amino acid derivatives of hydroxyurea and hydantoins: synthesis, X-ray crystal structure study, and cytostatic and antiviral activity evaluations” (J Med Chem, 2005).
Values after ≈ are worked out from the molar mass of the structure shown.

Columns and labels:
[1] = tested on: MIA PaCa-2; assay: Inhibition of pancreatic carcinoma cell line (MiaPaCa-2) growth; type: functional, cell-based; details: Homo sapiens
Procedure, shortened: (§1)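 Monolayers in DMEM with 10% FBS, 2 mM L-glutamine, penicillin/streptomycin, 37 °C, 5% CO2. Cells seeded on day 0, then compounds added in 5- and 10-fold dilutions (10^-8–10^-4 M) for 72 h. MTT read-out at 570 nm. Percent growth calculated relative to time-zero and untreated OD. Quadruplicates in three experiments; IC50 by linear interpolation, highest concentration reported as ">" when not reached.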

[2] = tested on: MOLT-4; assay: Inhibition of human T-lymphocyte cell line (Molt4/C8) growth; type: functional, cell-based
[3] = tested on: HEL; assay: Minimum cytotoxic concentration of compound that causes alteration of cell morphology in human embryonic lung cells; type: functional
Procedure, shortened: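 Human embryonic lung (HEL) cells were examined microscopically. MCC is the minimum concentration that causes a detectable alteration of cell morphology.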

[4] = tested on: Human alphaherpesvirus 3; assay: Reduction of plaque formation by VZV07/1 strain of thymidine kinase(TK-) deficient VZ virus in human embryonic lung cells; type: functional, organism-based; details: Human alphaherpesvirus 3, lung
[5] = tested on: WI-38; assay: Inhibition of normal human fibroblast cell line (WI 38) growth; type: functional, cell-based; procedure, shortened: as §1
[6] = tested on: MCF7; assay: Inhibition of breast carcinoma cell line (MCF-7) growth; type: functional, cell-based; details: Homo sapiens; procedure, shortened: as §1
[7] = tested on: HeLa; assay: Inhibition of cervical carcinoma cell line (HeLa) growth; type: functional, cell-based; details: Homo sapiens; procedure, shortened: as §1
[8] = tested on: L1210; assay: Inhibition of murine leukemia cells (L1210) growth; type: functional, cell-based; details: Mus musculus
[9] = tested on: HEL; assay: Cytotoxic concentration to reduce the 50% cell growth of human embryonic lung cells; type: functional
[10] = Effective concentration required to reduce plaque formation by AD-169 strain of CMV virus in Human embryonic lung cells; type: functional, cell-based
Procedure, shortened: (§2)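 Plaque reduction assay in human embryonic lung (HEL) cell cultures, virus input 100 plaque forming units. Viruses: CMV strains AD-169 and Davis, VZV TK+ strain OKA and TK− strain 07/1. EC50 is the concentration that reduces virus plaque formation by 50%.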

[11] = tested on: HEp-2; assay: Inhibition of laryngeal carcinoma cell line (Hep-2) growth; type: functional, cell-based; details: Homo sapiens; procedure, shortened: as §1
[12] = tested on: Human alphaherpesvirus 3; assay: Effective concentration of compound required to reduce plaque formation by OKA strain of thymidine kinase positive VZ virus TK+ in human embryonic lung cells; type: functional, organism-based; details: Human alphaherpesvirus 3, lung
[13] = Effective concentration required to reduce plaque formation by Davis strain of CMV virus in Human embryonic lung cells; type: functional, cell-based; procedure, shortened: as §2
[14] = tested on: SW-620; assay: Inhibition of colon carcinoma cell line (SW 620) growth; type: functional, cell-based; details: Homo sapiens; procedure, shortened: as §1
[15] = tested on: Cytomegalovirus; assay: Effective concentration of the compound to reduce plaque-formation of Cytomegalovirus davis strain in human embryonic lungcell cultures; type: functional, organism-based; details: Human betaherpesvirus 5; procedure, shortened: as §2
[16] = tested on: Cytomegalovirus; assay: Effective concentration to reduce plaque formation of Cytomegalovirus AD-169 strain in human embryonic lung cell cultures; type: functional, organism-based; details: Human betaherpesvirus 5, lung; procedure, shortened: as §2
[17] = Homo sapiens, HEL, read-out: CC50

CC(C)C(NC(=O)n1nnc2ccccc21)C(=O)NC1CCCCC1 (stereo unspecified)
IC50 [1]: > 100 µM | IC50 [2]: 97 µM | MCC [3]: ≥ 80 µg/mL | EC50 [4]: > 3.2 µg/mL | IC50 [5]: ≥ 100 µM | IC50 [6]: 79.3 µM | IC50 [7]: 96.4 µM | IC50 [8]: 108 µM | CC50 [9, 17]: 90 µg/mL (≈ 262 µM) | EC50 [10]: > 80 µg/mL | IC50 [11]: 60 µM | EC50 [12]: > 3.2 µg/mL | EC50 [13]: > 16 µg/mL | IC50 [14]: > 100 µM

Nc1ccn(C[C@@H](CO)OCP(=O)(O)O)c(=O)n1.O.O [CIDOFOVIR]
EC50 [15]: 0.13 µg/mL | MCC [3]: > 400 µg/mL | EC50 [16]: 0.13 µg/mL | CC50 [9]: 21.3 µg/mL | CC50 [9, 17]: 21.3 µg/mL | EC50 [10]: 0.13 µg/mL | EC50 [13]: 0.13 µg/mL

Nc1nc2c(ncn2COC(CO)CO)c(=O)[nH]1 [GANCICLOVIR]
EC50 [15]: 0.34 µg/mL (≈ 1.33 µM) | MCC [3]: > 400 µg/mL | EC50 [16]: 0.24 µg/mL (≈ 0.94 µM) | EC50 [10]: 0.24 µg/mL (≈ 0.94 µM) | EC50 [13]: 0.34 µg/mL (≈ 1.33 µM)
